Experimental data: ChEMBL document CHEMBL1629581, “Diverse cytomegalovirus UL27 mutations adapt to loss of viral UL97 kinase activity under maribavir” (Antimicrob Agents Chemother, 2009)
The source made the active and inactive calls. The calls are words filed in the database; no cut-off is given here.

Experiments:
Human betaherpesvirus 5 [1] = assay: Antiviral activity against Human cytomegalovirus clinical isolate C076 harboring UL97 V353A mutant gene with UL27 del 301 to 311 codon by SEAP yield reduction assay relative to wild type; type: functional
Human betaherpesvirus 5 [2] = assay: Antiviral activity against 0.01 to 0.02 MOI of Human cytomegalovirus T2899 expressing wild type UL97 kinase with N289D, D298G, N300G, P307L,V310A, D351N, I367V mutant gene assessed as growth inhibition at day 6 by SEAP yield reduction assay relative to control; type: functional, organism-based
Human betaherpesvirus 5 [3] = assay: Ratio of EC50 for Human cytomegalovirus T2898 expressing UL27 kinase with W362stop gene N289D, D298G, N300G, P307L, V310A, D351N, I367V mutant gene to EC50 for Human cytomegalovirus T2211 expressing wild type UL27 gene; type: functional
Outline: (§1)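 Each strain's maribavir EC50 comes from a 6-day SEAP yield reduction in human embryonic lung fibroblasts at MOI 0.01 to 0.02, fitted from supernatant chemiluminescence over at least 12 replicates on at least four dates. It is expressed relative to the EC50 of baseline strain T2211 assayed simultaneously on the same setup dates.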

Human betaherpesvirus 5 [4] = assay: Antiviral activity against Human cytomegalovirus T3020 expressing UL27 kinase with E22stop gene by SEAP yield reduction assay; type: functional, organism-based; details: Human betaherpesvirus 5, T3020
Outline: (§2)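 Cell-free virus was put on 6-day-old human embryonic lung fibroblast monolayers at MOI 0.01 to 0.02 and cultured 6 days across a maribavir range (six wells per assay). Supernatant SEAP was read by chemiluminescent substrate, and EC50 was derived by curve fitting. Values are the mean and standard error of at least 12 replicates over at least four dates. T2211 was run alongside on every date.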

Human betaherpesvirus 5 [5] = assay: Ratio of EC50 for Human cytomegalovirus T2899 expressing wild type UL27 kinase with N289D, D298G, N300G, P307L,V310A, D351N, I367V mutant gene to EC50 for Human cytomegalovirus T2211 expressing wild type UL27 gene; type: functional; outline: as §1
Human betaherpesvirus 5 [6] = assay: Antiviral activity against Human cytomegalovirus T2867 expressing UL27 kinase with A269T mutant gene by SEAP yield reduction assay; type: functional, organism-based; details: Human betaherpesvirus 5, T2867; outline: as §2
Human betaherpesvirus 5 [7] = assay: Ratio of EC50 for Human cytomegalovirus T2890 expressing UL97 kinase with V353A mutant gene to EC50 for Human cytomegalovirus T2211 expressing wild type UL27 gene; type: functional; outline: as §1
Human betaherpesvirus 5 [8] = assay: Antiviral activity against Human cytomegalovirus T2898 expressing UL27 kinase with W362stop gene N289D, D298G, N300G, P307L, V310A, D351N, I367V mutant gene by SEAP yield reduction assay; type: functional, organism-based; details: Human betaherpesvirus 5, T2898; outline: as §2
Human betaherpesvirus 5 [9] = assay: Antiviral activity against 0.01 to 0.02 MOI of Human cytomegalovirus T2266 harboring UL97 deletion of 537 through the end mutant gene assessed as growth inhibition at day 6 by SEAP yield reduction assay relative to control; type: functional, organism-based
Human betaherpesvirus 5 [10] = assay: Antiviral activity against Human cytomegalovirus clinical T2294 harboring UL97 T409 mutant gene with UL27 V353E mutant gene by SEAP yield reduction assay relative to wild type; type: functional
Human betaherpesvirus 5 [11] = assay: Ratio of EC50 for Human cytomegalovirus T3020 expressing UL27 kinase with E22stop gene to EC50 for Human cytomegalovirus T2211 expressing wild type UL27 gene; type: functional; outline: as §1
Human betaherpesvirus 5 [12] = assay: Ratio of EC50 for Human cytomegalovirus T2981 expressing UL27 kinase with W153R mutant gene to EC50 for Human cytomegalovirus T2211 expressing wild type UL27 gene; type: functional; outline: as §1
Human betaherpesvirus 5 [13] = assay: Ratio of EC50 for Human cytomegalovirus T3019 expressing UL27 kinase with 218delC mutant gene to EC50 for Human cytomegalovirus T2211 expressing wild type UL27 gene; type: functional; outline: as §1
Human betaherpesvirus 5 [14] = assay: Antiviral activity against Human cytomegalovirus T2981 expressing UL27 kinase with W153R mutant gene by SEAP yield reduction assay; type: functional, organism-based; details: Human betaherpesvirus 5, T2981; outline: as §2
Human betaherpesvirus 5 [15] = assay: Ratio of EC50 for Human cytomegalovirus T3053 expressing UL27 kinase with V353E mutant gene to EC50 for Human cytomegalovirus T2211 expressing wild type UL27 gene; type: functional; outline: as §1
Human betaherpesvirus 5 [16] = assay: Antiviral activity against Human cytomegalovirus T3019 expressing UL27 kinase with 218delC mutant gene by SEAP yield reduction assay; type: functional, organism-based; details: Human betaherpesvirus 5, T3019; outline: as §2
Human betaherpesvirus 5 [17] = assay: Antiviral activity against Human cytomegalovirus clinical T2294 harboring UL97 T409 mutant gene with UL27 E22stop mutant gene by SEAP yield reduction assay relative to wild type; type: functional
Human betaherpesvirus 5 [18] = assay: Antiviral activity against Human cytomegalovirus T3037 expressing UL27 kinase with L426F mutant gene by SEAP yield reduction assay; type: functional, organism-based; details: Human betaherpesvirus 5, T3037; outline: as §2
Human betaherpesvirus 5 [19] = assay: Antiviral activity against Human cytomegalovirus T2931 expressing UL27 kinase 301 to 311 deletion with frame shift mutation at 311 codon by SEAP yield reduction assay; type: functional, organism-based; details: Human betaherpesvirus 5, T2931; outline: as §2
Human betaherpesvirus 5 [20] = assay: Antiviral activity against Human cytomegalovirus T2899 expressing wild type UL27 kinase with N289D, D298G, N300G, P307L,V310A, D351N, I367V mutant gene by SEAP yield reduction assay; type: functional, organism-based; details: Human betaherpesvirus 5, T2899; outline: as §2
Human betaherpesvirus 5 [21] = assay: Ratio of EC50 for Human cytomegalovirus T3037 expressing UL27 kinase with L426F mutant gene to EC50 for Human cytomegalovirus T2211 expressing wild type UL27 gene; type: functional; outline: as §1
Human betaherpesvirus 5 [22] = assay: Antiviral activity against 0.01 to 0.02 MOI of Human cytomegalovirus T2867 expressing UL27 kinase with A269T mutant gene assessed as growth inhibition at day 6 by SEAP yield reduction assay relative to control; type: functional, organism-based
Human betaherpesvirus 5 [23] = assay: Antiviral activity against Human cytomegalovirus clinical T2294 harboring UL97 T409M mutant gene with UL27 W153R mutant gene by SEAP yield reduction assay relative to wild type; type: functional
Human betaherpesvirus 5 [24] = assay: Antiviral activity against Human cytomegalovirus T2767 expressing UL27 kinase with L193Fmutant gene by SEAP yield reduction assay; type: functional, organism-based; details: Human betaherpesvirus 5, T2767; outline: as §2
Human betaherpesvirus 5 [25] = assay: Antiviral activity against Human cytomegalovirus T2890 expressing UL97 kinase with V353A mutant gene by SEAP yield reduction assay; type: functional, organism-based; details: Human betaherpesvirus 5, T2890; outline: as §2
Human betaherpesvirus 5 [26] = assay: Ratio of EC50 for Human cytomegalovirus T2767 expressing UL27 kinase with L193Fmutant gene to EC50 for Human cytomegalovirus T2211 expressing wild type UL27 gene; type: functional; outline: as §1
Human betaherpesvirus 5 [27] = assay: Antiviral activity against 0.01 to 0.02 MOI of Human cytomegalovirus T2931 expressing UL27 kinase 301 to 311 deletion with frame shift mutation at 311 codon assessed as growth inhibition at day 6 by SEAP yield reduction assay relative to control; type: functional, organism-based
Human betaherpesvirus 5 [28] = assay: Antiviral activity against Human cytomegalovirus T3053 expressing UL27 kinase with V353E mutant gene by SEAP yield reduction assay; type: functional, organism-based; details: Human betaherpesvirus 5, T3053; outline: as §2
Human betaherpesvirus 5 [29] = assay: Antiviral activity against 0.01 to 0.02 MOI of Human cytomegalovirus T2898 expressing UL27 kinase with W362stop gene N289D, D298G, N300G, P307L, V310A, D351N, I367V mutant gene assessed as growth inhibition at day 6 by SEAP yield reduction assay relative to control; type: functional, organism-based
Human betaherpesvirus 5 [30] = assay: Ratio of EC50 for Human cytomegalovirus T2867 expressing UL27 kinase with A269T mutant gene to EC50 for Human cytomegalovirus T2211 expressing wild type UL27 gene; type: functional; outline: as §1
Human betaherpesvirus 5 [31] = assay: Ratio of EC50 for Human cytomegalovirus T2931 expressing UL27 kinase 301 to 311 deletion with frame shift mutation at 311 codon to EC50 for Human cytomegalovirus T2211 expressing wild type UL27 gene; type: functional; outline: as §1
Human betaherpesvirus 5 [32] = assay: Antiviral activity against Human cytomegalovirus T2211 expressing wild type UL27 kinase by SEAP yield reduction assay; type: functional, organism-based; details: Human betaherpesvirus 5, T2211; outline: as §2

CC(C)Nc1nc2cc(Cl)c(Cl)cc2n1[C@H]1O[C@@H](CO)[C@H](O)[C@@H]1O [MARIBAVIR]
fold change (FC) (Human betaherpesvirus 5 [1]): 15 | inhibition (Human betaherpesvirus 5 [2]): Active | Ratio EC50 (Human betaherpesvirus 5 [3]): 2.2 | EC50 (Human betaherpesvirus 5 [4]): 190 nM | Ratio EC50 (Human betaherpesvirus 5 [5]): 0.9 | EC50 (Human betaherpesvirus 5 [6]): 190 nM | Ratio EC50 (Human betaherpesvirus 5 [7]): 16 | EC50 (Human betaherpesvirus 5 [8]): 210 nM | inhibition (Human betaherpesvirus 5 [9]): Active | fold change (FC) (Human betaherpesvirus 5 [10]): 15 | Ratio EC50 (Human betaherpesvirus 5 [11]): 2 | Ratio EC50 (Human betaherpesvirus 5 [12]): 1.7 | Ratio EC50 (Human betaherpesvirus 5 [13]): 2.5 | EC50 (Human betaherpesvirus 5 [14]): 160 nM | Ratio EC50 (Human betaherpesvirus 5 [15]): 2.1 | EC50 (Human betaherpesvirus 5 [16]): 230 nM | fold change (FC) (Human betaherpesvirus 5 [17]): 15 | EC50 (Human betaherpesvirus 5 [18]): 210 nM | EC50 (Human betaherpesvirus 5 [19]): 290 nM | EC50 (Human betaherpesvirus 5 [20]): 84 nM | Ratio EC50 (Human betaherpesvirus 5 [21]): 2.2 | inhibition (Human betaherpesvirus 5 [22]): Active | fold change (FC) (Human betaherpesvirus 5 [23]): 15 | EC50 (Human betaherpesvirus 5 [24]): 240 nM | EC50 (Human betaherpesvirus 5 [25]): 1480 nM | Ratio EC50 (Human betaherpesvirus 5 [26]): 2.6 | inhibition (Human betaherpesvirus 5 [27]): Active | EC50 (Human betaherpesvirus 5 [28]): 200 nM | inhibition (Human betaherpesvirus 5 [29]): Active | Ratio EC50 (Human betaherpesvirus 5 [30]): 2 | Ratio EC50 (Human betaherpesvirus 5 [31]): 3.1 | EC50 (Human betaherpesvirus 5 [32]): 95 nM
